For series [1], the system named is Mus musculus. Kind of series: Analgesic activity in CFA-induced thermal hyperalgesia C57BL/6 mouse model assessed as reduction in latency time required to elicit paw withdrawal in response to radiant heat applied to the plantar surface of a hind paw administered as intraplantar injection treated at 24 hrs post CFA injection measured every 30 mins up to 120 mins post dose. The format is functional, organism-based.

The target in a further series is T1, Liver carboxylesterase 1 (Homo sapiens, UniProt P23141).
T1 sequence (P23141 whole entry): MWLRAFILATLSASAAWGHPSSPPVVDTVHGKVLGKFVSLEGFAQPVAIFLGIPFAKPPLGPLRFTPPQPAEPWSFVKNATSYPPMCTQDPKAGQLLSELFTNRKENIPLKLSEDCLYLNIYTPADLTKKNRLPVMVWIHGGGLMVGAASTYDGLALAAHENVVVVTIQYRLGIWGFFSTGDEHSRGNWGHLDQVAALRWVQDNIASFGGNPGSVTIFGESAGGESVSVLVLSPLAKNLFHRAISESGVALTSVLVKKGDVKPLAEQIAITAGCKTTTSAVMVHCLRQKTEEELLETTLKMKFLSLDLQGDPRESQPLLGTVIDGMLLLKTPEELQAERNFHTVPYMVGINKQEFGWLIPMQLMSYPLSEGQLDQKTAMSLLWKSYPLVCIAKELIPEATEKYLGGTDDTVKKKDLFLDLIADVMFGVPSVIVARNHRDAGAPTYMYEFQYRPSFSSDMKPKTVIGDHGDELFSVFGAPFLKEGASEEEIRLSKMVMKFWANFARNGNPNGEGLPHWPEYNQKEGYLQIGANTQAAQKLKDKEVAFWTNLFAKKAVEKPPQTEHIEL
The series can be described thus: Drug metabolism assessed as recombinant human CE1-mediated compound hydrolysis by measuring rate constant at 50 uM up to 30 mins by LC-UV analysis. Particulars: 0.5 h. It is filed as ADME. A digest of the protocol: (§1)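 Recombinant human carboxylesterase isoforms 1 and 2 were each incubated with the test ester. Hydrolysis was followed by HPLC-UV, tracking the disappearance of the substrate over incubation time relative to the initial amount. Chromatograms were also checked for peaks of the expected hydrolysis metabolites.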

Series [2] in a line: Drug metabolism in human keratinocytes assessed as residual substrate levels at 50 uM up to 120 mins by HPLC-UV analysis. Particulars: read-out: Stability. The format is ADME, cell-based, Keratinocyte.
The test system of series [3] is Mus musculus. The series can be described thus: Effect on thermal nociception of the contralateral paw in CFA-induced thermal hyperalgesia C57BL/6 mouse model at 10 to 100 ug administered as intraplantar injection treated at 24 hrs post CFA injection measure up to 120 mins. It is filed as ADME, organism-based. To be noted: in vivo, other.
In series [4] the target is Transient receptor potential cation channel subfamily V member 1 (Rattus norvegicus) (UniProt O35433). Kind of series: Inhibition of TRPV1 in Wistar rat neonatal dorsal root ganglia assessed as reduction in capsaicin-induced neuronal excitability by microelectrode array analysis.
In series [5] the test system is Mus musculus. Kind of series: Toxicity in C57BL/6 mouse assessed as change in body temperature at 10 mg/kg, iv after 120 mins. To be noted: in vivo, 2 h. The format is organism-based.
Series [6] in a line: Drug metabolism in human liver cytosol assessed as sulfate conjugate formation at 50 uM in presence of UDPGA after 60 mins by LC-ESI-MS analysis. It is filed as ADME, subcellular. Particulars: 1 h.
The test system of series [7] is Mus musculus. Kind of series: Antipruritic activity in C57BL/6 mouse non-histaminergic pruritus model assessed as reduction in chloroquine-induced licking behavior at 100 ug administered as intraplantar injection pretreated for 30 mins followed by chloroquine addition measured 10 to 20 mins post chloroquine instillation. It is filed as functional, organism-based.

The subject of series [8] is Mus musculus. Kind of series: Analgesic activity in CFA-induced thermal hyperalgesia C57BL/6 mouse model assessed as reduction in CFA-induced ipsilateral paw withdrawal latency at 1 mg/kg, iv treated at 24 hrs post CFA injection measured at 30 to 60 mins post dose. The format is functional, organism-based.
Series [9] concerns Mus musculus. Kind of series: Analgesic activity in CFA-induced thermal hyperalgesia C57BL/6 mouse model assessed as reduction in CFA-induced ipsilateral paw withdrawal latency at 10 mg/kg, iv treated at 24 hrs post CFA injection measured at 60 mins post dose. The format is functional, organism-based.
Series [10] concerns Mus musculus. The series can be described thus: Analgesic activity in CFA-induced thermal hyperalgesia C57BL/6 mouse model assessed as reduction in latency time required to elicit paw withdrawal in response to radiant heat applied to the plantar surface of a hind paw at 10 to 100 ug administered as intraplantar injection treated at 24 hrs post CFA injection measured at 30 mins post dose. It is filed as functional, organism-based.

The nature of series [11]: Drug metabolism in human fibroblast cells assessed as residual substrate levels at 50 uM up to 120 mins by HPLC-UV analysis. It is filed as ADME, cell-based. To be noted: read-out: Stability.
Series [12] relates to Mus musculus. The series can be described thus: Analgesic activity in CFA-induced thermal hyperalgesia C57BL/6 mouse model assessed as reduction in CFA-induced ipsilateral paw withdrawal administered intravenously treated for 24 hrs post CFA injection. It is filed as functional, organism-based.
For a further series, the target named is T2, Cocaine esterase (Homo sapiens, UniProt O00748).
T2 sequence (O00748 whole entry): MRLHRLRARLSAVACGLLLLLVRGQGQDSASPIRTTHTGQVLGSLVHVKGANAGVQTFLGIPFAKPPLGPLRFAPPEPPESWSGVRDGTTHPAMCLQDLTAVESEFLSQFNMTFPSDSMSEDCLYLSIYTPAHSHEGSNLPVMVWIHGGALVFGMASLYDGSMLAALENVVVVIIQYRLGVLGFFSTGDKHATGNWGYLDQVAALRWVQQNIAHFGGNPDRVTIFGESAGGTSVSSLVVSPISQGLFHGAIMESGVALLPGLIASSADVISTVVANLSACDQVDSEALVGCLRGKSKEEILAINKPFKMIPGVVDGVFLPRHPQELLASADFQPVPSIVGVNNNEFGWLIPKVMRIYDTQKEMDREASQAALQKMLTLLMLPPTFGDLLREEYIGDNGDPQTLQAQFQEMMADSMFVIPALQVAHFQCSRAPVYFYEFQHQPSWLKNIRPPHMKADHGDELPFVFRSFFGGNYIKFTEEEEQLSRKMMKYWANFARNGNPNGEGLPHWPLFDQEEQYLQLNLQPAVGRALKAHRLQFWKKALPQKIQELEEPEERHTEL
Kind of series: Drug metabolism assessed as recombinant human CE2-mediated compound hydrolysis by measuring rate constant at 50 uM up to 30 mins by LC-UV analysis. It is filed as ADME. Particulars: 0.5 h. In short, it runs like this: as §1

The next series deals with T3, Cocaine esterase (CE2) (Homo sapiens, UniProt O00748).
T3 sequence (O00748 whole entry): T2 sequence (O00748 whole entry)
The series can be described thus: Drug metabolism assessed as recombinant human CE2-mediated compound hydrolysis by measuring compound half life at 50 uM up to 30 mins by LC-UV analysis. The format is ADME. A digest of the protocol: as §1

Series [13] in a line: Drug metabolism in human plasma assessed as residual substrate levels at 100 uM up to 20 mins by HPLC-UV analysis. The format is ADME, cell-free. To be noted: read-out: Stability.
For series [14], the system named is Mus musculus. Kind of series: Analgesic activity in CFA-induced thermal hyperalgesia C57BL/6 mouse model assessed as reduction in latency time required to elicit paw withdrawal in response to radiant heat applied to the plantar surface of a hind paw at 10 to 100 ug administered as intraplantar injection treated at 24 hrs post CFA injection measured at 60 mins post dose. It is filed as functional, organism-based.

The target of series [15] is Transient receptor potential cation channel subfamily V member 1 (Homo sapiens, UniProt Q8NER1). Kind of series: Antagonist activity at TRPV1 (unknown origin) expressed in human SH-SY5Y cells assessed as inhibition of capsaicin-induced calcium influx at 1 uM after 25 mins by Fluo-4 NW dye-based fluorescence assay relative to capsaicin. It is filed as cell-based.

Active and inactive are the calls of the source.

Sequence of Transient receptor potential cation channel subfamily V member 1 (Q8NER1 whole entry): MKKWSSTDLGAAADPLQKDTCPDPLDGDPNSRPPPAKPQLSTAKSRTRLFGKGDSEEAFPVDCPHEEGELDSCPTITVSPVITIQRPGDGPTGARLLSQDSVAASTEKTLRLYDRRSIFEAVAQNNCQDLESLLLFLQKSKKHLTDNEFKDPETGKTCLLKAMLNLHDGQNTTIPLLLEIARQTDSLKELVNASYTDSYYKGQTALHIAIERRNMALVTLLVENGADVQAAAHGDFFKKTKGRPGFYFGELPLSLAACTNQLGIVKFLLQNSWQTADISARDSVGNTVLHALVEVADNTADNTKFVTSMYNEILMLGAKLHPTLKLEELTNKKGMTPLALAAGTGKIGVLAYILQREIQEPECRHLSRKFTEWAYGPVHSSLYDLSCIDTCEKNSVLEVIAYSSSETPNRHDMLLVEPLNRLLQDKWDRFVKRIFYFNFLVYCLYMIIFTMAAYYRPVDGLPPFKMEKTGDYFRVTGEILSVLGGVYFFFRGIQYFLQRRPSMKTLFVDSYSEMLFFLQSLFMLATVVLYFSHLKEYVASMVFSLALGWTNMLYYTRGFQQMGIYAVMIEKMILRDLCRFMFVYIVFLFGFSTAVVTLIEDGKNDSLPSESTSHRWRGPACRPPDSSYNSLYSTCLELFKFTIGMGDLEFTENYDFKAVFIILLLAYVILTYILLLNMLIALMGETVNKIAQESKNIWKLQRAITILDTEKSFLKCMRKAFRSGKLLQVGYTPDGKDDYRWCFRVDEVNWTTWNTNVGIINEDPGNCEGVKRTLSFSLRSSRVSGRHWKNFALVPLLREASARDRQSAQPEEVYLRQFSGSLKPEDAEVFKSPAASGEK
Sequence of Transient receptor potential cation channel subfamily V member 1 (Rattus norvegicus) (O35433 whole entry): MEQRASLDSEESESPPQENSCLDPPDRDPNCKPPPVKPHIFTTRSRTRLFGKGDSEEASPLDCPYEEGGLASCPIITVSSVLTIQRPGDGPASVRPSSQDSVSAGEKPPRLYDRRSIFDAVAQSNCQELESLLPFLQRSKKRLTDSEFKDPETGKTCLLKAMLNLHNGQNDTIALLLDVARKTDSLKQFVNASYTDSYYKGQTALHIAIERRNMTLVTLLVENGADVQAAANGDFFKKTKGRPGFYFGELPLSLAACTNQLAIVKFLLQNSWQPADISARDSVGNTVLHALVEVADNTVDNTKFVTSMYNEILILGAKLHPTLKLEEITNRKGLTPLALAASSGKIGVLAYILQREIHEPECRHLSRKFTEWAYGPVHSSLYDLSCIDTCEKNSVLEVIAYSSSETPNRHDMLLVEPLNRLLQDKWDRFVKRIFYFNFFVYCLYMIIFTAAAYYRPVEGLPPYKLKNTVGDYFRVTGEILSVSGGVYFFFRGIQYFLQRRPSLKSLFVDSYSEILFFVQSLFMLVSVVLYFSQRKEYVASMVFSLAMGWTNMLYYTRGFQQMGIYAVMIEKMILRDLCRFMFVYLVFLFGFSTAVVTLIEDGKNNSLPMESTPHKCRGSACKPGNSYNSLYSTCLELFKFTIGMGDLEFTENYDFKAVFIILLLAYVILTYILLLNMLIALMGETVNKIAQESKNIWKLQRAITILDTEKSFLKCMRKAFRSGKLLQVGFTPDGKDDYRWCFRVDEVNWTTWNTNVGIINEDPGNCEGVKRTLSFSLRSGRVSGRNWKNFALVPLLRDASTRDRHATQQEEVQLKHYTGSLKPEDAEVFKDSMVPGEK

In general, inhibition refers to the change of the read-out against control, counted positive when it falls. What is called half-life is the time needed for the level to fall by half in the phase considered. As to `CCCCCCCCCCCC(=O)OCC(=O)NCc1cc(OC)c(O)cc1I`, the Activity result in the series with Mus musculus [1] was “Dose-dependent effect”; in the series with Mus musculus [3], “Non-Toxic”; in the series with Mus musculus [5], “Non-Toxic”; with Mus musculus [12], “Dose-dependent effect”. The figures for the K on Liver carboxylesterase 1 and on Cocaine esterase were 0.0255 min⁻¹ and 0.0555 min⁻¹, respectively. Moreover, the remaining at 2 h, 50 µM was 22.6% in series [2] and 13.3% in [11]. Further, the inhibition result in series [4] was “Dose-dependent effect”; in series [15] it was 59.8%. Besides, the Drug metabolism entry in [6] is reported as “Metabolite_Notdetected”. Further, the outcome with Mus musculus [7], in the series with Mus musculus [8], with Mus musculus [9], in the series with Mus musculus [10] and with Mus musculus [14] was Active. Moreover, at Cocaine esterase (CE2), the half-life at 50 µM is 12.5 min. Also, the remaining at 20 min, 100 µM in series [13] stood at 82%.

For the origin of these results see ChEMBL document CHEMBL4219255, “Targeting Transient Receptor Potential Vanilloid 1 (TRPV1) Channel Softly: The Discovery of Passerini Adducts as a Topical Treatment for Inflammatory Skin Disorders” (J Med Chem, 2018).
